Experimental data reported in PubChem BioAssay AID588744 (Vanderbilt Specialized Chemistry Center, 2011).
Blank lines part the entries; values can stand above or below the molecule they belong to. Activity calls are given as the source filed them.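 The calls were made as follows: active = compounds whose response rose with dose, given a half-maximal potency and peak effect versus acetylcholine; inactive = the rest.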

Target: Muscarinic acetylcholine receptor M1 (Homo sapiens) (UniProt P11229)
Assay: potentiation of ACh at human M1 – CHO cells, calcium fluorescence, counter-screen for M4 PAM project, dose response (AID 588744)
Conditions: CHO hM1 calcium mobilization, Fluo-4 fluorescence
How it was run: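 Test system – hM1-expressing CHO cells with Fluo-4 · Benchmarks – 1 mM acetylcholine maximum · Also added – acetylcholine at EC20, then acetylcholine at EC80 · Schedule – 144 s compound preincubation, EC80 ACh 86 s after EC20, 37 °C · Evaluation – % of 1 mM ACh maximum and EC50 · Detection – Fluo-4 calcium fluorescence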

Sequence of Muscarinic acetylcholine receptor M1 (Homo sapiens) (P11229 whole entry, looked up): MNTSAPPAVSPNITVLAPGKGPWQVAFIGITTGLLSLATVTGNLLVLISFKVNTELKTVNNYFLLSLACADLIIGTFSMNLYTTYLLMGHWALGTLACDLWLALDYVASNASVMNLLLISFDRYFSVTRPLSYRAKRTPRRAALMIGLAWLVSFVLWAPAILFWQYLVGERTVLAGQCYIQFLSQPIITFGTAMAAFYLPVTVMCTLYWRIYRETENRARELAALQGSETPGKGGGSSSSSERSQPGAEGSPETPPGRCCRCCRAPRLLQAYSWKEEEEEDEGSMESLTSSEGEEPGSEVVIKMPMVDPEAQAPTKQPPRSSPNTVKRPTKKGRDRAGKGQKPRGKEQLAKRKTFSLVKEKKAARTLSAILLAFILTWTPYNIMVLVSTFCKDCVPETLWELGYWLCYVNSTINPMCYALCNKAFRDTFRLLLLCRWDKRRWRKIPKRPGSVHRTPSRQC

% ACh max response (at 30 µM (top of the series)): inactive
Structure (SMILES): Cc1nc2sc(C(=O)NCc3nccs3)c(N)c2c(C)c1Cl

% ACh max response (at 30 µM (top of the series)): inactive
Structure (SMILES): Cc1nc2sc(C(=O)NCc3ccncn3)c(N)c2c(C)c1Cl

% ACh max response (at 30 µM (top of the series)): inactive
Structure (SMILES): Cc1nc2sc(C(=O)NCCc3ccncc3)c(N)c2c(C)c1Cl

% ACh max response (at 45.3 µM (top of the series)): inactive
Structure (SMILES): Cc1nc2sc(C(=O)NCc3cccnc3)c(N)c2c(C)c1Cl

EC50: 969 nM
Structure (SMILES): Cc1nc2sc(C(=O)NC3CC3)c(N)c2c(C)c1Cl

% ACh max response (at 45.3 µM (top of the series)): inactive
Structure (SMILES): Cc1nc2sc(C(=O)NCc3ccncc3)c(N)c2c(C)c1Cl

% ACh max response (at 36.8 µM (top of the series)): inactive
Structure (SMILES): Cc1nc2sc(C(=O)NCc3ccc4c(c3)OCO4)c(N)c2c(C)c1Cl

% ACh max response (at 37.4 µM (top of the series)): inactive
Structure (SMILES): Cc1nc2sc(C(=O)NCc3ccccc3)c(N)c2c(C)c1Cl

% ACh max response (at 30 µM (top of the series)): inactive
Structure (SMILES): Cc1nc2sc(C(=O)NCc3cccc(F)c3F)c(N)c2c(C)c1Cl
